# Assay results published in ChEMBL document CHEMBL5705905, “Pharmacological targeting of kinases MST1 and MST2 augments tissue repair and regeneration” (Sci Transl Med, 2016).
# Active and inactive are the calls of the source. The calls are words filed in the database; no cut-off is given here.
# Assays:
# [1] = biological target: BMP-2-inducible protein kinase (Homo sapiens) (UniProt Q9NSY1); assay: Inhibition of BIKE (unknown origin) assessed as remaining activity at 1 uM by Kinome scan method relative to control
# Outline: (§1)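 KINOMEscan active-site-dependent competition-binding panel of 468 kinases, compound at 1 μM from a DMSO stock. Result reported as ctrl% = (test signal − positive control signal)/(negative control signal − positive control signal) × 100. The negative control is DMSO (100%) and the positive control is a control compound (0%). Lower ctrl% means tighter binding.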
# [2] = biological target: Serine/threonine-protein kinase BRSK1 (Homo sapiens) (UniProt Q8TDC3); assay: Inhibition of BRSK1 (unknown origin) assessed as remaining activity at 1 uM by Kinome scan method relative to control
# Outline: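 Active-site-dependent competition-binding (KINOMEscan) panel of 468 kinases, test compound at 1 μM (from a 10 mM DMSO stock). Read-out is ctrl% = (test signal − positive control signal)/(negative control signal − positive control signal) × 100. DMSO is the negative control (100%) and a control compound is the positive control (0%). Lower ctrl% means tighter binding.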
# [3] = biological target: Calcium/calmodulin-dependent protein kinase type 1 (Homo sapiens) (UniProt Q14012); assay: Inhibition of CAMK1 (unknown origin) assessed as remaining activity at 1 uM by Kinome scan method relative to control; outline: as §1
# [4] = biological target: Citron Rho-interacting kinase (Homo sapiens) (UniProt O14578); assay: Inhibition of CIT (unknown origin) assessed as remaining activity at 1 uM by Kinome scan method relative to control
# Outline: (§2)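 Active-site-dependent competition-binding profiling (KINOMEscan) at 1 μM against a 468-kinase panel; compound supplied from a 10 mM DMSO stock. Read-out is ctrl% = (test signal − positive control signal)/(negative control signal − positive control signal) × 100. DMSO is the negative control (100%) and a control compound the positive control (0%). Lower ctrl% means tighter binding.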
# [5] = biological target: Casein kinase I isoform epsilon (Homo sapiens) (UniProt P49674); assay: Inhibition of CSNK1E (unknown origin) assessed as remaining activity at 1 uM by Kinome scan method relative to control; outline: as §2
# [6] = biological target: Death-associated protein kinase 3 (Homo sapiens) (UniProt O43293); assay: Inhibition of DAPK3 (unknown origin) assessed as remaining activity at 1 uM by Kinome scan method relative to control; outline: as §2
# [7] = biological target: Ephrin type-B receptor 6 (Homo sapiens) (UniProt O15197); assay: Inhibition of EPHB6 (unknown origin) assessed as remaining activity at 1 uM by Kinome scan method relative to control
# [8] = biological target: Mitogen-activated protein kinase 8 (Homo sapiens) (UniProt P45983); assay: Inhibition of JNK1 (unknown origin) assessed as remaining activity at 1 uM by Kinome scan method relative to control
# [9] = biological target: Serine/threonine-protein kinase MAK (Homo sapiens) (UniProt P20794); assay: Inhibition of MAK (unknown origin) assessed as remaining activity at 1 uM by Kinome scan method relative to control
# [10] = biological target: MAP/microtubule affinity-regulating kinase 4 (Homo sapiens) (UniProt Q96L34); assay: Inhibition of MARK4 (unknown origin) assessed as remaining activity at 1 uM by Kinome scan method relative to control
# [11] = biological target: Serine/threonine-protein kinase Nek3 (Homo sapiens) (UniProt P51956); assay: Inhibition of NEK3 (unknown origin) assessed as remaining activity at 1 uM by Kinome scan method relative to control
# [12] = biological target: Mitogen-activated protein kinase kinase kinase 14 (Homo sapiens) (UniProt Q99558); assay: Inhibition of NIK (unknown origin) assessed as remaining activity at 1 uM by Kinome scan method relative to control
# [13] = biological target: Cyclin-dependent kinase 16 (Homo sapiens) (UniProt Q00536); assay: Inhibition of PCTK1 (unknown origin) assessed as remaining activity at 1 uM by Kinome scan method relative to control
# [14] = tested on: Phosphatidylinositol 4,5-bisphosphate 3-kinase catalytic subunit alpha isoform (Homo sapiens), P42336 [C420R]; assay: Inhibition of PIK3CA C420R mutant (unknown origin) assessed as remaining activity at 1 uM by Kinome scan method relative to control
# [15] = biological target: Phosphatidylinositol 4-phosphate 5-kinase type-1 alpha (Homo sapiens) (UniProt Q99755); assay: Inhibition of PIP5K1A (unknown origin) assessed as remaining activity at 1 uM by Kinome scan method relative to control
# [16] = biological target: Protein kinase C delta type (Homo sapiens) (UniProt Q05655); assay: Inhibition of PRKCD (unknown origin) assessed as remaining activity at 1 uM by Kinome scan method relative to control
# [17] = biological target: cGMP-dependent protein kinase 1 (Homo sapiens) (UniProt Q13976); assay: Inhibition of PRKG1 (unknown origin) assessed as remaining activity at 1 uM by Kinome scan method relative to control
# [18] = biological target: Ribosomal protein S6 kinase alpha-4 (Homo sapiens) (UniProt O75676); assay: Inhibition of N-terminal kinase domain RPS6KA4 (unknown origin) assessed as remaining activity at 1 uM by Kinome scan method relative to control
# [19] = biological target: Non-receptor tyrosine-protein kinase TNK1 (Homo sapiens) (UniProt Q13470); assay: Inhibition of TNK1 (unknown origin) assessed as remaining activity at 1 uM by Kinome scan method relative to control
# [20] = biological target: Tyrosine-protein kinase ABL1 (Homo sapiens, UniProt P00519, Q252H); assay: Binding affinity to phosphorylated ABL1 Q252H mutant (unknown origin) assessed as dissociation constant
# Aurora kinase B = Aurora kinase B (Homo sapiens, UniProt Q96GD4); assay: Inhibition of AURKB (unknown origin) in presence of ATP by enzymatic assay
# [21] = biological target: Phosphatidylinositol 4-phosphate 5-kinase type-1 gamma (Homo sapiens, UniProt O60331); assay: Inhibition of PIP5K1C (unknown origin) in presence of ATP by enzymatic assay
# Primary hepatocyte = assay: Inhibition of MST1/2 (unknown origin) in mouse Primary hepatocyte cells assessed as H2O2 stimulated MST1/2 autophosphorylation level at 1 to 3 uM by immunoblot analysis; type: cell-based; conditions: dose 1-3 µM
# HepG2 = assay: Induction of apoptosis in human HepG2 cells overexpressing MST2 assessed as late apoptosis cells at 3 uM by annexinV staining (Rvb =2.01 %); type: functional
# [22] = Half life in male Sprague-Dawley rat at 5 mg/kg, iv measured for 24 hrs by LC-MS/MS analysis; type: ADME, organism-based; conditions: in vivo
# Outline: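 Sprague-Dawley rats, single intravenous or oral dose. Parameters (half-life, AUC, bioavailability) reported in a supplementary table.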
# [23] = Tmax in male Sprague-Dawley rat at 5 mg/kg, iv measured for 24 hrs by LC-MS/MS analysis; type: ADME, organism-based; conditions: in vivo
# [24] = Acute toxicity in wild-type mouse assessed as ratio of liver weight to body weight at 1 mg/kg,ip administrated twice daily for 6 days; type: organism-based; conditions: in vivo, 144 h, time 6 day
# Outline: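 Wild-type mice underwent two-thirds partial hepatectomy with vehicle or 1 mg/kg i.p. twice per day, starting with a dose before surgery. Liver/body weight ratio was followed over postoperative days, n = 5; means ± SD.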
# Mus musculus = assay: Protection against APAP induced liver injury in mouse assessed as continual expansion of centrilobular necrotic lesions at 1 mg/kg, ip administered at 1.5 hrs by H&E staining; type: functional, organism-based
# Serine/threonine-protein kinase MAK (Homo sapiens), sequence (P20794 whole entry): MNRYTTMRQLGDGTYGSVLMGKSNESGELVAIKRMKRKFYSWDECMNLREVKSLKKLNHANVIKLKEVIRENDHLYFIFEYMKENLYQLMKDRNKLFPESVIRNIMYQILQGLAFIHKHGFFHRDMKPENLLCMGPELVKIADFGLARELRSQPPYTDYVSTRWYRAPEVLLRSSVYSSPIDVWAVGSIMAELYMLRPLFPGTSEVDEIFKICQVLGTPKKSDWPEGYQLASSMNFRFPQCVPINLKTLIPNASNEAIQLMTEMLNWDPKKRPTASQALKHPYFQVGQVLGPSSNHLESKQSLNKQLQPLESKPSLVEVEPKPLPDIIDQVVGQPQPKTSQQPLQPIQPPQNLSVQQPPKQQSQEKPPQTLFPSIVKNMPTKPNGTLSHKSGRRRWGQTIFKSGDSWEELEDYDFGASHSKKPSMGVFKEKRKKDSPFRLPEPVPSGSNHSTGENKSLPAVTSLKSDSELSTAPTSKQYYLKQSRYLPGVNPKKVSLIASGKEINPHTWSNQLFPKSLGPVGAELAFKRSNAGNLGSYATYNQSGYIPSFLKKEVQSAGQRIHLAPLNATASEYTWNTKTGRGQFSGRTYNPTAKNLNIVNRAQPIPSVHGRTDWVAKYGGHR
# Protein kinase C delta type (Homo sapiens), sequence (Q05655 whole entry, looked up): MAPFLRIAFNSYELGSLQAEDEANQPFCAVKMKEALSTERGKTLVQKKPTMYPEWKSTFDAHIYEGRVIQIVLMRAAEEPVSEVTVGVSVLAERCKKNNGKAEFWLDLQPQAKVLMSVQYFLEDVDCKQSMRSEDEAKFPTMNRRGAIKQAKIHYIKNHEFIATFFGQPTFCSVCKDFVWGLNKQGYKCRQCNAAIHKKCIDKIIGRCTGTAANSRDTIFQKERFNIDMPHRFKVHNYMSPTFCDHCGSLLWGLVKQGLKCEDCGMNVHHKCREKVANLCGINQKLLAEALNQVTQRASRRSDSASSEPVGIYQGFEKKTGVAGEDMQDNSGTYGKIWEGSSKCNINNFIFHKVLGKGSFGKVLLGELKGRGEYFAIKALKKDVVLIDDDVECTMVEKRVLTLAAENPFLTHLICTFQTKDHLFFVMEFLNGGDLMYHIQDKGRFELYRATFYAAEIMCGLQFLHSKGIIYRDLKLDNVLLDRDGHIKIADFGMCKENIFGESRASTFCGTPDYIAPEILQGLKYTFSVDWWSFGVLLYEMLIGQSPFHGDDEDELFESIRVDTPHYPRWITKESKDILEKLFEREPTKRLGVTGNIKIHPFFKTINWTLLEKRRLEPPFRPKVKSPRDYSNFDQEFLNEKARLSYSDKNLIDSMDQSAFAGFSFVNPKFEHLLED
# Ephrin type-B receptor 6 (Homo sapiens), sequence (O15197 whole entry): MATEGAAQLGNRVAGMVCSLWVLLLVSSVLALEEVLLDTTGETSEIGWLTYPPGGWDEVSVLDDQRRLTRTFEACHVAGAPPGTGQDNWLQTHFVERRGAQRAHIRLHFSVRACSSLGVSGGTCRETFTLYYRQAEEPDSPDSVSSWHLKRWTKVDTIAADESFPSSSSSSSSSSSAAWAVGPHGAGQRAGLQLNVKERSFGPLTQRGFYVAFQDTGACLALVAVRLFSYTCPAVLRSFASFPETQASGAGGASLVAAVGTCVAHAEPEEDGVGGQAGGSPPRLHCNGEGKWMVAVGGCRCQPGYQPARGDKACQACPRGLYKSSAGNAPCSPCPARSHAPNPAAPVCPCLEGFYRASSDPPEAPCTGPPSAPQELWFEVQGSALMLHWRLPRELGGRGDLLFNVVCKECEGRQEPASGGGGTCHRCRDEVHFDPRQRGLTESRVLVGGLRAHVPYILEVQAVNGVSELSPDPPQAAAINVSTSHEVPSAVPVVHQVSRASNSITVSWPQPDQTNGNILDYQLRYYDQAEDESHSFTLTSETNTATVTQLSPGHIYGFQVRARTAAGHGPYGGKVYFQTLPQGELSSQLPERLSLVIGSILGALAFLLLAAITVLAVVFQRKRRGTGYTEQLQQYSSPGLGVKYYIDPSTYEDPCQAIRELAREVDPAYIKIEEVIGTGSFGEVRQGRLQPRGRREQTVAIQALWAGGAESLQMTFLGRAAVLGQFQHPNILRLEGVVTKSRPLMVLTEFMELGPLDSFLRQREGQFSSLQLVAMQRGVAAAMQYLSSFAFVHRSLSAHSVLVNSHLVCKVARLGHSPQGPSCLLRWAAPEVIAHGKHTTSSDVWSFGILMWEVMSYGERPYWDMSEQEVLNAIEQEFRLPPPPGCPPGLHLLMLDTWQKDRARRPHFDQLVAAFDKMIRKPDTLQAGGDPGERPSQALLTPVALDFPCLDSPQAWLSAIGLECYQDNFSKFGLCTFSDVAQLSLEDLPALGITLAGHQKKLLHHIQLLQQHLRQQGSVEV
# Ribosomal protein S6 kinase alpha-4 (Homo sapiens), sequence (O75676 whole entry, looked up, the tested form may be a part): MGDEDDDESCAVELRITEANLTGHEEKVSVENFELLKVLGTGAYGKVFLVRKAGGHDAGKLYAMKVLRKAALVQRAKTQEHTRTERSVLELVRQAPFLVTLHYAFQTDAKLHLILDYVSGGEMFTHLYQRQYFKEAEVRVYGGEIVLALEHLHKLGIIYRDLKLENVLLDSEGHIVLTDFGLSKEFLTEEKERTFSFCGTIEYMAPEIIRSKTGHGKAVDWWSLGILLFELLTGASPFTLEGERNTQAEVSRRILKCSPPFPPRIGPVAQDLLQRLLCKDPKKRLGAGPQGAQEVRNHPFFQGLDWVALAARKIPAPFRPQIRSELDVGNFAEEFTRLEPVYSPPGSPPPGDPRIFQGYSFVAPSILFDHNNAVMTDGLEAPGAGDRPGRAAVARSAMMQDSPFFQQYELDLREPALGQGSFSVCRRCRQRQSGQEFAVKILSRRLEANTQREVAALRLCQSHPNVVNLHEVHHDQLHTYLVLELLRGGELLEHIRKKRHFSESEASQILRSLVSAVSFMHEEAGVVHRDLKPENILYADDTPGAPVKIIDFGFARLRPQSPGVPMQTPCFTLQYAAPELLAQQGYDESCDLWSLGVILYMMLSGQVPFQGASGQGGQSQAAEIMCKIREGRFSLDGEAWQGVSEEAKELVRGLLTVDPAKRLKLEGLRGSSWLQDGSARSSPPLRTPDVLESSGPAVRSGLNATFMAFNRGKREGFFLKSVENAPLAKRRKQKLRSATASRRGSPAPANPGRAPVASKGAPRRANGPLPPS
# Non-receptor tyrosine-protein kinase TNK1 (Homo sapiens), sequence (Q13470 whole entry): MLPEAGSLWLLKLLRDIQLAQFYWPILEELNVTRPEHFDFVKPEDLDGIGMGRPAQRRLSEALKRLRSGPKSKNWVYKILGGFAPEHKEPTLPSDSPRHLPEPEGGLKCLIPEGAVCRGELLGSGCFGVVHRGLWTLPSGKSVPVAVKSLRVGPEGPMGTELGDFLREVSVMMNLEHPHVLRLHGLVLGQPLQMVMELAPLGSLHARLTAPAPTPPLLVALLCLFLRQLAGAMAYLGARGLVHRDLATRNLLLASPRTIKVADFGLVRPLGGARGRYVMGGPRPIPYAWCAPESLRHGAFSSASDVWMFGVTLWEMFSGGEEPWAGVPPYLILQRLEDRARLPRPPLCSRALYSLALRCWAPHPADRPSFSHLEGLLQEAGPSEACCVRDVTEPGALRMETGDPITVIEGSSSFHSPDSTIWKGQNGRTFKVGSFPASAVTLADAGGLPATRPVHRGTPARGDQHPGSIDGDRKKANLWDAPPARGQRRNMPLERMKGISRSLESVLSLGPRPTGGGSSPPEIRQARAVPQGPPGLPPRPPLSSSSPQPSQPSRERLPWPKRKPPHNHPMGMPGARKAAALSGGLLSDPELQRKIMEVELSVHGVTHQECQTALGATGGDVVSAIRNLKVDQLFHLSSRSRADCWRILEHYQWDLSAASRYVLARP
# BMP-2-inducible protein kinase (Homo sapiens), sequence (Q9NSY1 whole entry, looked up): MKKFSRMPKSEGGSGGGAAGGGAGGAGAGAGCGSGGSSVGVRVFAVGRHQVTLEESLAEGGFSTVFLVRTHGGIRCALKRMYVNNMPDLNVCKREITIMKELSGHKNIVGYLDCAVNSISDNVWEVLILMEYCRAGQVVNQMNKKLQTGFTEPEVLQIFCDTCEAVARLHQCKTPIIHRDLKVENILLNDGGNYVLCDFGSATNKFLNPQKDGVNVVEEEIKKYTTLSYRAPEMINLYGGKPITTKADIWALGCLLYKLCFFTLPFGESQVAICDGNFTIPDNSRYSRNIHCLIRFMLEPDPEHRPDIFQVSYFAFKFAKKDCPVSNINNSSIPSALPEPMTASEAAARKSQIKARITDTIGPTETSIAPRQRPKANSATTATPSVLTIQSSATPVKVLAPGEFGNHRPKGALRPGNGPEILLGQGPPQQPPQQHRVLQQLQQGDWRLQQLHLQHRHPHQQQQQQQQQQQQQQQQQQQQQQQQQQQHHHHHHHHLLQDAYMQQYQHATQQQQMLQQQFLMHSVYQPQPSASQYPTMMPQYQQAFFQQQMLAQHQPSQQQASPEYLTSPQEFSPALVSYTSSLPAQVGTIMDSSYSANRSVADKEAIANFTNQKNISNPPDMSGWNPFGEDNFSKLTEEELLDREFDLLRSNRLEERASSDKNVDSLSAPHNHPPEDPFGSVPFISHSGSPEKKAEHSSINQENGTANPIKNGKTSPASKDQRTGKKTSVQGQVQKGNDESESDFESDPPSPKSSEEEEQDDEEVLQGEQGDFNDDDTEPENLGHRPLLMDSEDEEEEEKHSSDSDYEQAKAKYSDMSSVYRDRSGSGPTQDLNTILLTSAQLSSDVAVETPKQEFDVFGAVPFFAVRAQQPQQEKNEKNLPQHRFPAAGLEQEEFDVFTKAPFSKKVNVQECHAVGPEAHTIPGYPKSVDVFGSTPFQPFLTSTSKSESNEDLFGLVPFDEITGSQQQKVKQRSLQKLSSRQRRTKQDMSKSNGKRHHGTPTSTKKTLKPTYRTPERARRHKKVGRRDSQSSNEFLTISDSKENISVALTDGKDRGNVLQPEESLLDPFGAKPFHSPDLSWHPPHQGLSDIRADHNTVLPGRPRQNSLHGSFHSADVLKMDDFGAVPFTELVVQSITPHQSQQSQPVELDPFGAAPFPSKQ
smiles,measurement,setting,value
CN1C(=O)c2sccc2N(C)c2nc(Nc3ccc(S(N)(=O)=O)cc3)ncc21,Activity,[1],95%
same,Activity,[2],96%
same,Activity,[3],95%
same,Activity,[4],96%
same,Activity,[5],92%
same,Activity,[6],94%
same,Activity,[7],100%
same,Activity,[8],81%
same,Activity,[9],100%
same,Activity,[10],100%
same,Activity,[11],66%
same,Activity,[12],58%
same,Activity,[13],93%
same,Activity,[14],96%
same,Activity,[15],100%
same,Activity,[16],94%
same,Activity,[17],98%
same,Activity,[18],81%
same,Activity,[19],69%
same,Kd,[20],0.024 µM
same,IC50,Aurora kinase B,0.0191 µM
same,IC50,[21],0.436 µM
same,inhibition,Primary hepatocyte,Active
same,Activity,HepG2,1.54%
same,half-life,[22],74.4 min
same,Tmax,[23],4.98 min
same,Activity,[24],Non-Toxic
same,Activity,Mus musculus,Active
